Experimental data from ChEMBL document CHEMBL1629527, “In vitro antifungal activities of bis(alkylpyridinium)alkane compounds against pathogenic yeasts and molds” (Antimicrob Agents Chemother, 2010).

What was measured:
[1] = test system: Cryptococcus neoformans; test: Antifungal activity against Cryptococcus neoformans after 24 to 72 hrs by broth microdilution method; format: functional
Method in brief: (§1)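 Broth microdilution MIC per CLSI M27-A3 (yeasts) or M38-A2 (molds). RPMI 1640 with L-glutamine, without bicarbonate, buffered to pH 7.0 with 0.165 M MOPS. Final test range for the compounds was 0.175–87.5 μM. Incubation at 35°C with visual reading at 24–72 h. MIC was the lowest concentration giving 100% inhibition versus the growth control (azoles 50% or 100%, by organism). Each isolate was run in duplicate in two independent experiments.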

[2] = test system: Cryptococcus gattii species complex; test: Antifungal activity against Cryptococcus gattii after 24 to 72 hrs by broth microdilution method; format: functional, Cryptococcus bacillisporus; method in brief: as §1
[3] = test system: Candida tropicalis; test: Antifungal activity against Candida tropicalis after 48 to 72 hrs; format: functional; conditions: for MFC: Candida tropicalis
Method in brief: (§2)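 MFC: after the MIC read, 30-μl aliquots from each well without visible growth were plated onto Sabouraud dextrose agar and incubated at 35°C. Reading was at 48–72 h for yeasts and up to 7 days for molds. MFC was the lowest concentration with no colonies.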

[4] = test system: Cryptococcus gattii species complex; test: Antifungal activity against Cryptococcus gattii after 48 to 72 hrs; format: functional, Cryptococcus bacillisporus; conditions: for MFC: Cryptococcus gattii species complex; method in brief: as §2
[5] = test system: Candida albicans; test: Antifungal activity against Candida albicans after 24 to 72 hrs by broth microdilution method; format: functional
Method in brief: (§3)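 CLSI M27-A3 broth microdilution for yeasts in RPMI 1640 with L-glutamine and no bicarbonate, buffered with 0.165 M MOPS to pH 7.0. Compounds were dissolved in water and tested at 0.175–87.5 μM final, 35°C. MIC was read visually at 24–72 h as 100% inhibition versus growth control. For MFC, 30 μl from clear wells went onto SDA at 35°C for 48–72 h, reading the lowest concentration without colonies. Duplicates, two independent runs.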

[6] = test system: Nakaseomyces glabratus; test: Antifungal activity against Candida glabrata after 24 to 72 hrs by broth microdilution method; format: functional; method in brief: as §1
[7] = test system: Aspergillus fumigatus; test: Antifungal activity against Aspergillus fumigatus ATCC 204305 after 48 to 72 hrs; format: functional
Method in brief: (§4)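 CLSI M38-A2 broth microdilution for molds in RPMI 1640 with L-glutamine and no bicarbonate, buffered with 0.165 M MOPS to pH 7.0. Compounds were dissolved in water and tested at 0.175–87.5 μM final, 35°C, up to 7 days. MIC was read visually as 100% inhibition versus growth control. For MFC, clear wells were plated on SDA and the lowest concentration with no colonies taken. Each isolate was run in duplicate, two independent experiments.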

[8] = test system: Aspergillus fumigatus; test: Antifungal activity against Aspergillus fumigatus 05-203114 after 48 to 72 hrs; format: functional; method in brief: as §4
[9] = test system: Cunninghamella bertholletiae; test: Antifungal activity against Cunninghamella bertholletiae 99-12187 after 48 to 72 hrs; format: functional; conditions: in the assay text read “for up to 7 days” for “after 48 to 72 hrs”; method in brief: as §2
[10] = test system: Candida parapsilosis; test: Antifungal activity against Candida parapsilosis 04-202398 after 48 to 72 hrs; format: functional; conditions: Lodderomyces parapsilosis; method in brief: as §3
[11] = test system: Aspergillus fumigatus; test: Antifungal activity against Aspergillus fumigatus 05-203114 after 24 to 72 hrs by broth microdilution method; format: functional; method in brief: as §1
[12] = test system: Aspergillus flavus; test: Antifungal activity against Aspergillus flavus 05-203758 after 24 to 72 hrs by broth microdilution method; format: functional; method in brief: as §1
[13] = test system: Candida tropicalis; test: Antifungal activity against Candida tropicalis 04-202361 after 24 to 72 hrs by broth microdilution method; format: functional; method in brief: as §1
[14] = test system: Clavispora lusitaniae; test: Antifungal activity against Candida lusitaniae after 24 to 72 hrs by broth microdilution method; format: functional; method in brief: as §1
[15] = Antifungal activity against Exophiala jeanselmei 03-200268 after 48 to 72 hrs; format: functional; method in brief: as §4
[16] = test system: Aspergillus terreus; test: Antifungal activity against Aspergillus terreus 05-202844 after 48 to 72 hrs; format: functional; method in brief: as §2
[17] = test system: Lomentospora prolificans; test: Antifungal activity against Scedosporium prolificans 05-203060 after 48 to 72 hrs; format: functional; method in brief: as §4
[18] = test system: Pichia kudriavzevii; test: Antifungal activity against Candida krusei ATCC 6258 after 48 to 72 hrs; format: functional; method in brief: as §2
[19] = test system: Pichia kudriavzevii; test: Antifungal activity against Candida krusei […] after 48 to 72 hrs; format: functional; method in brief: as §2
[20] = test system: Candida parapsilosis; test: Antifungal activity against Candida parapsilosis ATCC 22019 after 48 to 72 hrs; format: functional; conditions: Lodderomyces parapsilosis; method in brief: as §2
[21] = test system: Pichia kudriavzevii; test: Antifungal activity against Candida krusei ATCC 9258 after 24 to 72 hrs by broth microdilution method; format: functional; method in brief: as §1
[22] = test system: Exophiala spinifera; test: Antifungal activity against Exophiala spinifera 03-200803 after 48 to 72 hrs; format: functional; method in brief: as §4
[23] = test system: Candida tropicalis; test: Antifungal activity against Candida tropicalis 04-202361 after 48 to 72 hrs; format: functional; method in brief: as §3
[24] = test system: Aspergillus flavus; test: Antifungal activity against Aspergillus flavus 05-203758 after 48 to 72 hrs; format: functional; method in brief: as §4
[25] = test system: Nakaseomyces glabratus; test: Antifungal activity against Candida glabrata 04-202345 after 48 to 72 hrs; format: functional; method in brief: as §2
[26] = test system: Candida albicans; test: Antifungal activity against Candida albicans ATCC 90028 after 48 to 72 hrs; format: functional; method in brief: as §2
[27] = test system: Candida albicans; test: Antifungal activity against Candida albicans ATCC 10231 after 48 to 72 hrs; format: functional; method in brief: as §2

MIC [1] | MIC50 [1] | MIC90 [1] | MIC [2] | MIC50 [2] | MIC90 [2] | MIC50 [5] | MIC90 [5] | MIC [6] | MIC50 [6] | MIC90 [6] | MIC [11] | MIC [12] | MIC [13] | SMILES | MFC50 [3] | MFC90 [3] | MFC [3] | MFC50 [4] | MFC90 [4] | MFC [4] | further results
1.19 µg/mL | 0.79 µg/mL | 3.11 µg/mL | 0.79 µg/mL | 0.79 µg/mL | 0.79 µg/mL | 1.56 µg/mL | 1.56 µg/mL | 0.739 µg/mL | 0.79 µg/mL | 0.79 µg/mL | 12.7 µg/mL | 25.3 µg/mL | 0.79 µg/mL | CCCCCCc1cc[n+](CCCCCCCCCCCC[n+]2ccc(CCCCCC)cc2)cc1.[Cl-].[Cl-] | 1.56 µg/mL | 1.56 µg/mL | 0.39 µg/mL | 0.79 µg/mL | 0.79 µg/mL | 0.79 µg/mL | MIC [5]: 1.56 µg/mL; MFC [7]: 50.7 µg/mL; MFC [8]: 50.7 µg/mL; MFC [9]: 25.3 µg/mL; MFC [10]: 50.7 µg/mL; MIC [14]: 1.04 µg/mL; MIC50 [14]: 0.79 µg/mL; MIC90 [14]: 1.56 µg/mL
2.41 µg/mL | 1.48 µg/mL | 5.91 µg/mL | 1.06 µg/mL | 0.75 µg/mL | 1.48 µg/mL | 1.48 µg/mL | 1.48 µg/mL | 0.701 µg/mL | 0.75 µg/mL | 0.75 µg/mL | 47.3 µg/mL | 47.3 µg/mL | 0.74 µg/mL | CCCCCc1cc[n+](CCCCCCCCCCCC[n+]2ccc(CCCCC)cc2)cc1.[Cl-].[Cl-] | 0.75 µg/mL | 0.75 µg/mL | 0.38 µg/mL | 1.48 µg/mL | 1.48 µg/mL | 0.75 µg/mL | MFC [15]: 2.96 µg/mL; MFC [16]: 11.8 µg/mL; MFC [17]: 2.96 µg/mL; MFC [18]: 11.8 µg/mL; MFC [19]: 11.8 µg/mL; MFC [20]: 1.48 µg/mL; MIC [21]: 5.9 µg/mL; MIC [14]: 0.86 µg/mL; MIC50 [14]: 0.75 µg/mL; MIC90 [14]: 1.48 µg/mL
3.83 µg/mL | 2.94 µg/mL | 5.87 µg/mL | 1.81 µg/mL | 1.48 µg/mL | 2.94 µg/mL | 1.47 µg/mL | 1.47 µg/mL | 0.975 µg/mL | 1.47 µg/mL | 1.47 µg/mL | > 47.3 µg/mL | > 47.3 µg/mL | 1.48 µg/mL | C=CCCCc1cc[n+](CCCCCCCCCCCC[n+]2ccc(CCCC=C)cc2)cc1.[Cl-].[Cl-] | 0.75 µg/mL | 1.47 µg/mL | 0.37 µg/mL | 2.94 µg/mL | 2.94 µg/mL | 2.94 µg/mL | MIC [5]: 1.28 µg/mL; MFC [23]: 5.9 µg/mL; MFC [26]: 2.96 µg/mL; MFC [27]: 5.9 µg/mL; MFC [18]: 11.8 µg/mL; MFC [20]: 2.96 µg/mL; MIC [21]: 11.8 µg/mL; MIC [14]: 2.74 µg/mL; MIC50 [14]: 2.93 µg/mL; MIC90 [14]: 2.93 µg/mL; MFC [25]: 3 µg/mL

SMILES | MIC [1] | MIC50 [1] | MIC90 [1] | MIC [2] | MIC50 [2] | MIC90 [2] | MIC50 [5] | MIC90 [5] | MIC [6] | MIC50 [6] | MIC90 [6] | MIC [11] | MIC [12] | MIC [13] | MFC50 [3] | MFC90 [3] | MFC [3] | MFC50 [4] | MFC90 [4] | MFC [4] | further results
CCCCCc1cc[n+](CCCCCCCCCCCC[n+]2ccc(CCCCC)c(C)c2)cc1C.[Cl-].[Cl-] | 1.28 µg/mL | 0.79 µg/mL | 3.11 µg/mL | 0.79 µg/mL | 0.79 µg/mL | 0.79 µg/mL | 1.56 µg/mL | 1.56 µg/mL | 0.642 µg/mL | 0.79 µg/mL | 0.79 µg/mL | 25.3 µg/mL | 25.3 µg/mL | 0.79 µg/mL | 0.79 µg/mL | 1.56 µg/mL | 0.39 µg/mL | 0.79 µg/mL | 0.79 µg/mL | 0.79 µg/mL | MFC [22]: 1.58 µg/mL; MIC [5]: 1.36 µg/mL; MFC [23]: 1.58 µg/mL; MFC [7]: 50.7 µg/mL; MFC [24]: 50.7 µg/mL; MFC [17]: 6.83 µg/mL; MFC [10]: 50.7 µg/mL; MIC [14]: 2.71 µg/mL; MIC50 [14]: 3.11 µg/mL; MIC90 [14]: 3.11 µg/mL; MFC [25]: 3.2 µg/mL
